In ChEMBL document CHEMBL3608304, “Anti-inflammatory Labdane Diterpenoids from Leonurus macranthus” (J Nat Prod, 2015) one finds IC50, Activity and inhibition data, which are given here for 16 compounds.

The IC50 is the point on the concentration scale where inhibition reaches its midpoint. Usually inhibition stands for how much of the control response was suppressed.

For series [1], the system named is BV-2. Briefly: Inhibition of LPS-activated nitric oxide production in mouse BV2 cells pre-treated for 60 mins before LPS challenge for 24 hrs by Griess assay. The class given is functional, cell-based. The essentials:
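LPS-activated BV-2 microglial cells; NO production measured by Griess assay; indomethacin as positive control; results expressed as IC50 (μM).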

Series [2] is described as follows: Toxicity against mouse BV2 cells assessed as effect on cell viability at 80 uM incubated for 24 hrs by MTT assay. The class given is cell-based. Conditions: bv-2, 24 h. In general terms: Formazan colour is commonly taken as a measure of viable cells.
Series [3] relates to BV-2. Description: Inhibition of LPS-activated nitric oxide production in mouse BV2 cells at 80 uM pre-treated for 60 mins before LPS challenge for 24 hrs by Griess assay. It counts as functional. A general note: Griess reagent forms a coloured azo dye with nitrite.

As for `COc1ccc2c(c1)c(CC(=O)O)c(C)n2C(=O)c1ccc(Cl)cc1` [INDOMETHACIN], the IC50 in the series with BV-2 [1] was 35.7 µM.
On to `CC(=O)OC[C@@]1(C)[C@H](O)CC[C@@]2(C)[C@H]1CC(=O)[C@@H](C)[C@]21CC[C@@](C)(CCO)O1`, for which the Activity result in series [2] is given as “Non-toxic”. Besides, the IC50 in the series with BV-2 [1] worked out at 36.9 µM.
In the same order, the values of `CC(=O)OCC[C@]1(C)CC[C@@]2(O1)[C@H](C)[C@@H](O)[C@@H](OC(C)=O)[C@H]1[C@@](C)(COC(C)=O)[C@H](OC(C)=O)CC[C@@]12C` are “Non-toxic” and 11 µM.
`CC(=O)OC[C@@]1(C)[C@H](O)CC[C@]2(C)C(CCC(C)(O)CCO)=C(C)C(=O)[C@@H](OC(C)=O)[C@@H]12` (stereo partly drawn): the inhibition at 80 µM in the series on BV-2 [3] was < 50%.
With `CC(=O)OCC[C@]1(C)CC[C@@]2(O1)[C@H](C)C(=O)[C@@H](OC(C)=O)[C@H]1[C@@](C)(COC(C)=O)[C@H](O)CC[C@@]12C`, the Activity entry in series [2] was “Non-toxic”. Also, the IC50 in the series on BV-2 [1] came to 63.7 µM.
As to `CC(=O)OC[C@@]1(C)[C@H](OC(C)=O)CC[C@@]2(C)[C@H]1[C@H](OC(C)=O)C(=O)[C@@H](C)[C@]21CC[C@@](C)(CCO)O1`, the Activity entry in series [2] was “Non-toxic”. In the series on BV-2 [1], the IC50 amounted to 20.7 µM.
On to `CC(=O)O[C@@H]1CC[C@]2(C)C(CCC(C)(O)CCO)=C(C)C(=O)[C@@H](O)[C@H]2[C@@]1(C)CO` (stereo partly drawn), for which the inhibition at 80 µM in the series on BV-2 [3] is < 50%.
As to `CC(=O)OCCC(C)(O)CCC1=C(C)C(=O)[C@@H](OC(C)=O)[C@H]2[C@@](C)(COC(C)=O)[C@H](OC(C)=O)CC[C@]12C` (stereo partly drawn), in series [2], the Activity result is recorded as “Non-toxic”. In the series with BV-2 [1], the IC50 was 12.7 µM.
Regarding `CC(=O)O[C@@H]1C(=O)[C@@H](C)[C@]2(CC[C@@](C)(CCO)O2)[C@@]2(C)CC[C@@H](OC(C)=O)[C@](C)(CO)[C@H]12`, the Activity result in series [2] is given as “Non-toxic”. Also, in the series on BV-2 [1], the IC50 turned out to be 16.2 µM.
In the same order, the values of `CC(=O)OCC[C@]1(C)CC[C@@]2(O1)[C@H](C)C(=O)[C@@H](O)[C@H]1[C@@](C)(COC(C)=O)[C@H](O)CC[C@@]12C` are “Non-toxic” and 45.7 µM.
The matching figures for `CC(=O)OCC[C@]1(C)CC[C@@]2(O1)[C@H](C)[C@@H](OC(C)=O)[C@@H](O)[C@H]1[C@@](C)(COC(C)=O)[C@H](OC(C)=O)CC[C@@]12C`: “Non-toxic” and 10 µM.
In the same order, the values of `CC(=O)OC[C@@]1(C)[C@H](O)CC[C@]2(C)C(CCC(C)(O)CCO)=C(C)C(=O)[C@@H](O)[C@@H]12` (stereo partly drawn) are “Non-toxic” and 53.6 µM.
With `CC(=O)OC[C@@]1(C)[C@H](OC(C)=O)CC[C@]2(C)C(CCC(C)(O)CCO)=C(C)C(=O)[C@@H](OC(C)=O)[C@@H]12` (stereo partly drawn), the inhibition at 80 µM in the series with BV-2 [3] stood at 50%.
As for `CC(=O)OCC[C@]1(C)CC[C@@]2(O1)[C@H](C)[C@@H](O)C(=O)[C@H]1[C@@](C)(COC(C)=O)[C@H](O)CC[C@@]12C`, the Activity entry in series [2] is “Non-toxic”. For the same compound, the IC50 in the series on BV-2 [1] was 13.2 µM.
In the same order, the values of `CC(=O)OC[C@@]1(C)[C@H](OC(C)=O)CC[C@@]2(C)[C@H]1[C@H](O)C(=O)[C@@H](C)[C@]21CC[C@@](C)(CCO)O1` are “Non-toxic” and 41.7 µM.
In the same order, the values of `CC(=O)OCC[C@]1(C)CC[C@@]2(O1)[C@H](C)C(=O)[C@@H](OC(C)=O)[C@H]1[C@@](C)(COC(C)=O)[C@H](OC(C)=O)CC[C@@]12C` are “Non-toxic” and 48.1 µM.
